Assay results reported in ChEMBL document CHEMBL1149883, “alpha-Glucosidase inhibitory activity of triterpenoids from Cichorium intybus” (J Nat Prod, 2008).
The source made the active and inactive calls. The calls are words filed in the database; no cut-off is given here.

Biological target: not listed separately
Experiment: (§1) Inhibition of Saccharomyces sp. alpha-glucosidase
Procedure, shortened: (§2)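 Read spectrophotometrically at pH 6.9 and 37 °C in 50 mM sodium phosphate buffer with 100 mM NaCl. Substrate was 0.5 mM p-nitrophenyl α-D-glucopyranoside, and enzyme was 250 m units/mL. The rise in absorbance at 400 nm from PNP-G hydrolysis was followed continuously. 1-Deoxynojirimycin (0.425 mM) and acarbose (0.78 mM) served as positive controls. Modified from Oki et al.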
Compound `OC[C@H]1NC[C@H](O)[C@@H](O)[C@@H]1O` [DUVOGLUSTAT] has an IC50 of 425 µM.
In the case of `C=C1[C@H](O)C[C@]2(C)CC[C@]3(C)[C@H](CC[C@@H]4[C@@]5(C)CC[C@H](O)C(C)(C)[C@@H]5CC[C@]43C)[C@H]2[C@H]1C`, the IC50 is reported as 51.9 µM.
Compound `COc1cc(C(=O)O)ccc1O` [VANILLIC ACID] has an IC50 of 69 µM.
Compound `C=C1[C@H](OC(C)=O)C[C@]2(C)CC[C@]3(C)[C@H](CC[C@@H]4[C@@]5(C)CC[C@H](OC(C)=O)C(C)(C)[C@@H]5CC[C@]43C)[C@H]2[C@H]1C` has an IC50 of 10 µM.
Work on `C[C@H]1C(=O)CC[C@@H]2[C@]1(C)CC[C@H]1[C@@]2(C)CC[C@@]2(C)[C@@H]3CC(C)(C)CC[C@]3(C)CC[C@]12C` [FRIEDELINE] yielded an IC50 of 321 µM.

Test system: Saccharomyces sp.
Experiment: as §1
Procedure, shortened: as §2
In the case of `CC[C@H](/C=C/[C@@H](C)[C@H]1CC[C@H]2[C@@H]3CC=C4C[C@@H](O)CC[C@]4(C)[C@H]3CC[C@]12C)C(C)C`, the Activity is reported as “inactive”.
In the case of `CO[C@H]1O[C@H](CO)[C@H](O)[C@H](O)[C@H]1O`, the Activity is reported as “inactive”.
For `C=C(C)[C@@H]1CC[C@]2(C=O)CC[C@]3(C)[C@H](CC[C@@H]4[C@@]5(C)CC[C@H](O)C(C)(C)[C@@H]5CC[C@]43C)[C@@H]12`, the Activity was “inactive”.
With `C=C(C)[C@@H]1CC[C@]2(C)CC[C@]3(C)[C@H](CC[C@@H]4[C@@]5(C)CC[C@H](O)C(C)(C)[C@@H]5CC[C@]43C)[C@@H]12` the Activity was “inactive”.
For `CC[C@H](CC[C@@H](C)[C@H]1CC[C@H]2[C@@H]3CC=C4C[C@@H](O)CC[C@]4(C)[C@H]3CC[C@]12C)C(C)C`, the Activity was “inactive”.
In the case of `C=C1[C@@H]2CC[C@@]3(C)[C@@H](c4ccoc4)OC(=O)C[C@@]13O[C@H]1CC(=O)C(C)(C)[C@H](C(O)C(=O)OC)[C@]12C` (stereo not given in full), the Activity is reported as “inactive”.
For `O=c1ccc2cc(O)c(O)cc2o1`, the Activity was “inactive”.
With `C=C(C)[C@@H]1CC[C@]2(C(=O)O)CC[C@]3(C)[C@H](CC[C@@H]4[C@@]5(C)CC[C@H](O)C(C)(C)[C@@H]5CC[C@]43C)[C@@H]12` the Activity was “inactive”.
In the case of `C=C(C)[C@@H]1CC[C@]2(CO)CC[C@]3(C)[C@H](CC[C@@H]4[C@@]5(C)CC[C@H](O)C(C)(C)[C@@H]5CC[C@]43C)[C@@H]12`, the Activity is reported as “inactive”.
In the case of `COc1cc(C(=O)O)cc(OC)c1O`, the Activity is reported as “inactive”.
